# Shown is part of a subset that was picked to be rich in hits.
# T cell modulator: modulators of CD8 T cell-vesicle binding, primary screen, mouse 2C CD8+ T cells, flow cytometry. actives 0.068% (n = 330,000). 2C CD8+ T cell-vesicle binding; hits give low values. response (vesicle binding), % at 7 µM. AID 2052, 2009;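 active means response, share of CD8 T cells binding vesicles, and their 90th percentile fluorescence all below set limits, cut at about 80% in these data, passing the limit was not always enough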;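 further: values below 100% mean blocked vesicle binding to the CD8+ T cells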
#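 material = purified 2C TCR transgenic mouse naive CD8+ T cells | controls = Unloaded micro-vesicles (low), QL9 vesicles with 0.7% DMSO (high) | detection = cytometric PE anti-B7-1 and Alexa647 anti-CD8 signals after 1% paraformaldehyde fixation | incubation = binding step 1.5 h, 37 °C, antibody labelling 20 min, ice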
# ALR inh: inhibitors of human ALR sulfhydryl oxidase, primary screen, biochemical, H2O2 detection, HRP-luminol luminescence, single point; purified ALR, DTT oxidation; inhibition, % (concentration not given with the values); AID 485317, 2010; actives 3.8% (n = 290,000);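 active means mean replicate inhibition above about 79%, with every replicate also reaching it, limit read from the data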
# Target sequence (P55789 whole entry, looked up): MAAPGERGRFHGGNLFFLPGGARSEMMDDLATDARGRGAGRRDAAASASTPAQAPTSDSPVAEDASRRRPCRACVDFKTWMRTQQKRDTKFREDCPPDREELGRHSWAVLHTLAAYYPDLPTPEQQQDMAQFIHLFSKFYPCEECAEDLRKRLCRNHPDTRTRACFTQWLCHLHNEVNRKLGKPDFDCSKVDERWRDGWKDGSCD
# N-glyco inh: increase of ERlucT glycosylation luciferase signal, primary screen, N-linked glycosylation inhibitor project, D54 ERlucT cells, luminescence, set 2 | D54 ERlucT glycosylation luciferase reporter, 24 h; percent of 100 nM tunicamycin response | reporter increase, % at 12.5 µM | actives 0.23% (n = 360,000) | AID 588692, 2011;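 active means mean luciferase reporter signal, scaled so untreated is 0 and the glycosylation-blocking control 100, at or above a set limit in every replicate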;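 further: luciferase carries N-glycosylation sites so blocking glycosylation raises the light; 0% = median of neutral control wells and 100% = median of 100 nM tunicamycin wells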
# * marks the source's active call; other numbers are inactive results; i = inactive; u = inconclusive; x = no result shown.
SMILES,T cell modulator,ALR inh,N-glyco inh
CC[n+]1c(-c2ccc(C)cc2)csc1Nc1c(C)n(C)n(-c2ccccc2)c1=O,232,x,-2
C[C@@H]1O[C@@H](OC[C@H]2O[C@@H](Oc3c(-c4ccc(O)c(O)c4)oc4cc(O)cc(O)c4c3=O)[C@H](O)[C@@H](O)[C@@H]2O)[C@H](O)[C@H](O)[C@H]1O,91,99*,0
Cc1ccccc1C(=O)NC1CCN(C(=O)Nc2ccccc2Cl)CC1,248,-15,0
COc1cc(/C=C/C(=O)O)cc(S(=O)(=O)NNC(=O)c2ccc3c(c2)OCO3)c1OC,220,90*,2
CC1CCCN(S(=O)(=O)c2ccc(C(=O)Nc3nnc(C4=COCCO4)o3)cc2)C1 (configuration not stated),829,98*,3
O=C(O)CCc1ccc(-c2cccs2)n1CCc1ccccc1,388,99*,1
CC(NC(=O)c1ccco1)C(=O)OCC(=O)N1CCCCCC1 (configuration not stated),707,x,4
CSc1nc(-c2ccc(Cl)cc2Cl)[nH]c(=O)c1C#N,268,96*,3
COc1ccc(NC(=O)CSc2nc(O)cc(=O)[nH]2)c(OC)c1,83,99*,0
O=C(Cc1ccc([N+](=O)[O-])cc1)N/N=C/c1ccccc1F,228,-32,2
COc1ccc(OC)c(NC(=O)Nc2nnc([C@@H]3O[C@H](CO)[C@@H](O)[C@H]3O)s2)c1,x,x,2
COC(=O)c1nccc2c1[nH]c1ccccc12,294,-31,2
CCC(C)n1c(-c2cccc(S(=O)(=O)N3CCOCC3)c2)n[nH]c1=S (configuration not stated),x,x,-1
CC(=O)Nc1cccc(-c2ccnc3c2CC(C(=O)NCc2ccc(N(C)C)cc2)O3)c1 (configuration not stated),x,x,13
COc1ccc(C2CC3(CC(C)(C)NC(SC)=N3)Oc3cc(O)cc(C)c32)cc1 (configuration not stated),109,16,-3
O=C(CN1C(=O)NC2(CCCC2)C1=O)NCCc1ccc(F)cc1,551,-3,0
O=C(CSc1ccsc1[N+](=O)[O-])Nc1cc(F)ccc1F,x,x,0
COc1cc(/C=C(\C#N)C(=O)NCc2cccs2)ccc1O,481,99*,3
Cc1ccc(NC(=O)CCl)c(C)c1,286,x,13
O=C1c2ccccc2C(=O)N1CCCCc1cn(C[C@H]2CC[C@@H]([C@@H]3CC[C@H](Cn4cc(CCCCN5C(=O)c6ccccc6C5=O)nn4)O3)O2)nn1,326,1,0
C=CCn1c(NC(=O)CC)c(C(=O)OCC)sc1=S,636,3,-1
CC(C)c1ccc(SCc2noc(C(=O)NCC3CCCO3)c2C(=O)O)cc1 (configuration not stated),x,97*,4
S=C1NCc2cncnc2N1,x,x,2
O=C(NC(=S)Nc1ccc(O)cc1)c1ccccc1Cl,681,x,3
CN(CC(=O)Nc1cccc(F)c1)C(=O)CN1C(=O)C2CCCCC2C1=O (configuration not stated),823,-4,6
SMILES,T cell modulator,ALR inh,N-glyco inh
COc1ccccc1N1CCN(Cc2cc(=O)c(OCC#N)co2)CC1,709,6,1
Cc1ccc(S(=O)(=O)N2CCC(C(=O)OC(C)C(=O)NC3CCCCC3C)CC2)cc1C (configuration not stated),532,-3,-2
CCc1ccc(C(=O)NNC(=O)c2cc(S(=O)(=O)N(C)C)ccc2N2CCCC2)cc1,622,1,2
COC(=O)c1cc(NS(=O)(=O)c2cccs2)cc(NS(=O)(=O)c2cccs2)c1,x,x,2
CC(N)c1ccc(Cl)cc1Cl (configuration not stated),32*,-1,2
CC(C)(C)CC(=O)Nc1ccc(Nc2ccccc2)cc1,549,99*,1
CCOC(=O)N1CCC(N2Cc3cccc(C(=O)Nc4ccc(N(CC)CC)cc4C)c3C2=O)CC1,225,50,-2
S=c1[nH]nc(-c2cccnc2)n1C1CCCCC1,203,u,-1
COc1ccc(S(=O)(=O)N2CCCCC2)cc1NC(=O)CCC(=O)N1CCC(c2ccccc2)=N1,x,x,0
C[C@H](NC(=O)c1ncn2c1C(=O)N[C@@H](C)C2)C(=O)OC(C)(C)C,x,x,2
O=C(NCc1ccncc1)C(=O)NCC(c1ccco1)N1CCN(c2ccccc2)CC1 (configuration not stated),215,99*,1
Cn1c(SCc2c(F)cccc2Cl)nc2c(c1=O)SCC2,308,x,-4
CCN(CC)c1ccc(/C=N/NC(=O)c2c(Cl)cnn2C)c(O)c1,346,99*,-12
O=C(NCc1ccccc1)c1ncn[nH]1,95,0,0
O=C(CN1C(=O)c2ccccc2C1=O)OCC(=O)N1CCN(c2ccccc2)CC1,359,x,1
Nc1cc(S(=O)(=O)N2CCOCC2)ccc1N1CCCCC1,382,98*,1
O=C(COc1ccccc1)Nc1cccc(-c2nn[nH]n2)c1,362,99*,1
Cc1ccc(-c2cc(C(=O)N3CCCCCC3)no2)cc1,220,-1,-12
O=c1c2c(O)cc(O)cc2oc2ccc(O)c(O[C@@H]3O[C@H](CO)[C@@H](O)[C@H](O)[C@H]3O[C@H]3O[C@H](CO)[C@@H](O)[C@H](O)[C@H]3O)c12,101,x,1
COC(=O)/C=C/C(=O)Nc1cccnc1,372,95*,3
Cc1cc2nc(-c3ccc(SCC(=O)NC(C)C)nc3)[nH]c2cc1C,327,-4,x
CCOC(=O)NC(=O)/C(C#N)=N\Nc1cccc(OC)c1,650,98*,0
CC(C)Oc1ccc(CNS(=O)(=O)c2csc(C(N)=O)c2)cc1,211,-1,1
COC(C/C=C\[C@@H](O)[C@@H](C)OCc1ccccc1)OC,187,14,2
CCOC(=O)C1CCCCN1S(=O)(=O)c1ccc2c(c1)CC(C)N2C(=O)C1CCC1 (configuration not stated),273,-3,0
SMILES,T cell modulator,ALR inh,N-glyco inh
C=CCn1c(SCC(=O)c2ccc(O)c(O)c2)nnc1-c1cccc(OC)c1,325,99*,-4
COc1ccc2[nH]c(C(=O)O)c(NS(=O)(=O)c3ccc(C)cc3C)c2c1,379,98*,1
CCCNC(=O)C1(S(=O)(=O)c2ccccc2)CC=CC1,306,x,3
O=C(c1ccoc1)N1CCC2(CC1)Oc1ccc(Cl)cc1C(=O)C21CC(c2cccnc2)=NO1 (configuration not stated),561,1,-7
COc1ccc(OC)c2c1cc(C(=O)N[C@@H](C)C(=O)N[C@@H](C(=O)O)c1ccccc1)n2C,268,19,3
O=C(O)c1ccc(N/N=C/c2ccc(-c3ccc(Br)cc3)o2)cc1,197,x,1
O=[N+]([O-])c1cc([N+](=O)[O-])c(Oc2cncc(Cl)c2)cc1NC1CCCCCCC1,222,x,9
CN(C)C(=S)N=c1ssc(=S)n1Cc1cccnc1,x,x,9
Cc1ccc(NC(=O)CSCC#N)cc1,308,99*,2
CN(C)c1ccc(N=c2sc3ccccc3n2C)cc1,413,99*,-2
CC(C)(C)c1ccc(-c2n[nH]c(=S)n2Cc2ccccc2)cc1,611,x,-4
CC(=O)Nc1cccc(-c2nn[nH]n2)c1,430,x,2
S=c1nc(-c2cc(Cl)ccc2Cl)[nH][nH]1,138,-77,3
